Measurements published in ChEMBL document CHEMBL1139334, “Discovery of novel analgesic and anti-inflammatory 3-arylamine-imidazo[1,2-a]pyridine symbiotic prototypes” (Bioorg Med Chem, 2009).
pIC50: −log10 of the molar value. The source made the active and inactive calls. No cut-off for these calls is given here.

Key:
[1] = tested on: Mus musculus; test: Analgesic activity in Swiss mouse assessed as inhibition of acetic acid-induced abdominal constriction at 100 umol/kg, po administered 1 hr before acetic acid challenge; assay type: functional; details: Abdomen
How it was run: (§1)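 Swiss mice (18–23 g) received compounds orally as a suspension in 5% arabic gum in saline; controls received an equal volume of vehicle. After 1 h, 0.6% acetic acid (0.1 ml/10 g) was given ip. Constrictions were counted for 20 min, starting 10 min after injection. Results are % inhibition versus vehicle; N = 7–10 per group; mean ± SEM; one-way ANOVA with Dunnett test.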

[2] = tested on: Rattus norvegicus; test: Antihyperalgesic activity in Wistar rat assessed as inhibition of capsaicin-induced thermal hyperalgesia at 100 umol/kg, po; assay type: functional, organism-based
How it was run: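 Fasted Wistar rats of both sexes (150–200 g) had basal and acclimatization withdrawal latencies recorded on a 52 °C hot plate. Compound was given orally 1 h before an intraplantar injection of 5% capsaicin in DMSO into the right hind paw. Right hind paw withdrawal latency was timed by chronometer at 2, 5, 10, 30 and 60 min post-challenge.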

[3] = tested on: Rattus norvegicus; test: Antiinflammatory activity in Wistar rat assessed as inhibition of carrageenan-induced paw edema at 100 umol/kg, po measured 3 hrs post carrageenan challenge; assay type: functional
How it was run: (§2)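 Fasted Wistar rats of both sexes (150–200 g) were dosed orally with a suspension in 5% arabic gum in saline; controls received vehicle. After 1 h, 1% carrageenan (0.1 ml, […]) was injected subplantarly into the right hind paw and sterile saline into the left. Paw volumes were read by glass plethysmometer 3 h later. Edema is the carrageenan-minus-saline paw volume; results are % inhibition versus vehicle.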

[4] = molecular target: T1, Prostaglandin G/H synthase 2 (Homo sapiens, UniProt P35354); test: Inhibition of PGHS2 in human whole blood assessed as inhibition of TXB2 production by radioimmunoassay; assay type: tissue-based
T1 sequence (P35354 whole entry): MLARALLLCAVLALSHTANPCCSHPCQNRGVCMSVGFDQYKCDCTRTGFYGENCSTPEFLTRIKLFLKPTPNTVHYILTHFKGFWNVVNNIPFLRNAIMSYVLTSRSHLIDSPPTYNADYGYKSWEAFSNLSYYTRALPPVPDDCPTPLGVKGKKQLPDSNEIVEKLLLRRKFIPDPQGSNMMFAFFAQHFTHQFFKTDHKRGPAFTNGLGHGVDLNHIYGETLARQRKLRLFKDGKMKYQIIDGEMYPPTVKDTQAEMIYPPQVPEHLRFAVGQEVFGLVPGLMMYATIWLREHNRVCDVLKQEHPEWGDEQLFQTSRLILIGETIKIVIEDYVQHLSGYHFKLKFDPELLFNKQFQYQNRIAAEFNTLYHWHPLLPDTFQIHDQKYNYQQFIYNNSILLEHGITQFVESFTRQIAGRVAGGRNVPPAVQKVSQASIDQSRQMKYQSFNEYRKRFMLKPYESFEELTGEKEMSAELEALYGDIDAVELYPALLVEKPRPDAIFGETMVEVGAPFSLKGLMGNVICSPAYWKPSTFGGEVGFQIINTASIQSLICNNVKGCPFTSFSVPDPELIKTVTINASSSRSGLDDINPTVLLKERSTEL

[5] = tested on: Rattus norvegicus; test: Antiinflammatory activity in po dosed Wistar rat assessed as inhibition of carrageenan-induced paw edema measured 3 hrs post carrageenan challenge; assay type: functional; how it was run: as §2
[6] = tested on: Mus musculus; test: Analgesic activity in po dosed Swiss mouse assessed as inhibition of acetic acid-induced abdominal constriction administered 1 hr before acetic acid challenge; assay type: functional; details: Abdomen; how it was run: as §1

Which inhibition in vivo at 100 µmol/kg [1] does the source give for CS(=O)(=O)c1ccc(Nc2c(-c3ccccn3)nc3ccccn23)cc1 here?
Its inhibition in vivo at 100 µmol/kg is 33.7%.

What about the Activity [2] of the same compound?
The Activity was “Active”.

What about the inhibition in vivo at 100 µmol/kg [3] of the same compound?
The inhibition in vivo at 100 µmol/kg was 18.5%.

With CS(=O)(=O)c1ccc(Nc2c(-c3ccncc3)nc3ccccn23)cc1 as the compound, how does the inhibition in vivo at 100 µmol/kg [1] read?
The inhibition in vivo at 100 µmol/kg was 33.6%.

And the Activity [2]?
The Activity was “Active”.

And the inhibition in vivo at 100 µmol/kg [3]?
The inhibition in vivo at 100 µmol/kg was 1.8%.

Which inhibition in vivo at 100 µmol/kg [1] does the source give for c1ccc(Nc2c(-c3ccccn3)nc3ccccn23)cc1 here?
Its inhibition in vivo at 100 µmol/kg is -3%.

What about the Activity [2] of the same compound?
The Activity was “Active”.

And the pIC50 [4]?
The pIC50 was 4.73.

What about the inhibition in vivo at 100 µmol/kg [3] of the same compound?
Its inhibition in vivo at 100 µmol/kg is 33.4%.

What does the source list for c1ccc(Nc2c(-c3ccccc3)nc3ccccn23)cc1?
inhibition in vivo at 100 µmol/kg [1]: 10.8%; Activity [2]: Active; ED50 [5]: 14.5 µmol/kg; inhibition in vivo at 100 µmol/kg [3]: 63.9%

With Cc1ccc(-c2cc(C(F)(F)F)nn2-c2ccc(S(N)(=O)=O)cc2)cc1 [CELECOXIB] as the compound, how does the ED50 [6] read?
Its ED50 is 247 µmol/kg.

And the inhibition in vivo at 100 µmol/kg [1]?
The inhibition in vivo at 100 µmol/kg was 46.1%.

What about the ED50 [5] of the same compound?
The ED50 was 87.7 µmol/kg.

What about the inhibition in vivo at 100 µmol/kg [3] of the same compound?
Its inhibition in vivo at 100 µmol/kg is 30%.

CS(=O)(=O)c1ccc(-c2nc3ccccn3c2Nc2ccccc2)cc1 was tested. Which inhibition in vivo at 100 µmol/kg [1] did it give?
The inhibition in vivo at 100 µmol/kg was 7.4%.

And the Activity [2]?
Its Activity is “inactive”.

What about the inhibition in vivo at 100 µmol/kg [3] of the same compound?
The inhibition in vivo at 100 µmol/kg was 28.2%.

Which results are given for c1ccc(Nc2c(-c3ccncc3)nc3ccccn23)cc1?
inhibition in vivo at 100 µmol/kg [1]: 13%; Activity [2]: Active; ED50 [5]: 11.5 µmol/kg; inhibition in vivo at 100 µmol/kg [3]: 49.9%

For CS(=O)(=O)c1ccc(-c2nc3ccccn3c2Nc2ccccn2)cc1, which inhibition in vivo at 100 µmol/kg [1] is on record?
Its inhibition in vivo at 100 µmol/kg is 22.2%.

And the Activity [2]?
The Activity was “Active”.

And the inhibition in vivo at 100 µmol/kg [3]?
The inhibition in vivo at 100 µmol/kg was 17.2%.

For COc1ccc(Nc2c(-c3ccc(S(C)(=O)=O)cc3)nc3ccccn23)cc1, which ED50 [6] is on record?
Its ED50 is 22.7 µmol/kg.

What about the inhibition in vivo at 100 µmol/kg [1] of the same compound?
Its inhibition in vivo at 100 µmol/kg is 53%.

And the Activity [2]?
The Activity was “inactive”.

And the ED50 [5]?
Its ED50 is 8.7 µmol/kg.

What about the pIC50 [4] of the same compound?
Its pIC50 is 5.55.

And the inhibition in vivo at 100 µmol/kg [3]?
Its inhibition in vivo at 100 µmol/kg is 41.7%.
